From ChEMBL document CHEMBL1138621, “Inhibition of tRNA-dependent ligase MurM from Streptococcus pneumoniae by phosphonate and sulfonamide inhibitors” (Bioorg Med Chem, 2009) come the findings set out here.

The subject of assay [1] is Streptococcus pneumoniae. Kind of assay: Inhibition of penicillin-resistant Streptococcus pneumoniae 159 recombinant MurM at 1 mM by liquid scintillation counting.
Assay [2] is described as follows: Inhibition of penicillin-resistant Streptococcus pneumoniae 159 recombinant MurM by liquid scintillation counting. To be noted: for pIC50: read-out: IC50.
The target of assay [3] is T1, Alanine--tRNA ligase (Streptococcus pneumoniae serotype 4 (strain ATCC BAA-334 / TIGR4)) (UniProt Q97Q48).
T1 sequence (whole entry): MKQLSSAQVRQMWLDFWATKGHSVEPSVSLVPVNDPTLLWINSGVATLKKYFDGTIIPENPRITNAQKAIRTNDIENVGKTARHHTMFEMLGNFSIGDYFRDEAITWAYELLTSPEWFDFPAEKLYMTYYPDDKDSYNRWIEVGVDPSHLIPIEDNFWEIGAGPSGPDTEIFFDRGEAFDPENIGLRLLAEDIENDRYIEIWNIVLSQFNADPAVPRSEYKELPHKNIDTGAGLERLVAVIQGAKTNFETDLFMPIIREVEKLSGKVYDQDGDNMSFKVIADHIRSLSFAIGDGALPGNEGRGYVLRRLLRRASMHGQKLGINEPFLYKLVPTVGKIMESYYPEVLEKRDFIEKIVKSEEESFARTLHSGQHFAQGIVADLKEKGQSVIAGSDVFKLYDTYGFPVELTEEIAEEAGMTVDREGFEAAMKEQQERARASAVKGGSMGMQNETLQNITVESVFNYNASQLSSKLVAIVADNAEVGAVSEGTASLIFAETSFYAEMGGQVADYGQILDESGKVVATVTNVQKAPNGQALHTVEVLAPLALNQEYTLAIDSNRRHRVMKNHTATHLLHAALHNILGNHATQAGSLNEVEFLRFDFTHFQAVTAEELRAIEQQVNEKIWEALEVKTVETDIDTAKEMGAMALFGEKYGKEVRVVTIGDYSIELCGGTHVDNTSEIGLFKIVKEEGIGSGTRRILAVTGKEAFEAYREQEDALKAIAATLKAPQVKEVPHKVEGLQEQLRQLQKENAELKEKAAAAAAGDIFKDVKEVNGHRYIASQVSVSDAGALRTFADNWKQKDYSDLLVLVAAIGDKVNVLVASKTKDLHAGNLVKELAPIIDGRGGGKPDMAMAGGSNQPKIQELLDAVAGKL
As to the kind of experiment: Inhibition of Streptococcus pneumoniae alanyl tRNA synthetase expressed in Escherichia coli BL21 (DE3) assessed as formation of [3H]alanyl tRNA at 1 mM.

A further assay concerns Enterococcus faecalis. Kind of assay: Antimicrobial activity against Enterococcus faecalis expressing femABX gene at 1 to 5 mM by NCCLS method. It counts as functional, organism-based. The method, boiled down:
(§1)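 Growth inhibition in liquid culture per NCCLS protocol, compounds at 1–5 mM final concentration; strains tested: S. pneumoniae 159 and pn16, S. aureus MRSA and MSSA, E. faecalis, M. flavus, E. coli.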

Assay [4] relates to Streptococcus pneumoniae. As to the kind of experiment: Antibacterial activity against penicillin- resistant Streptococcus pneumoniae 159 at 1 mM by NCCLS method. The format is functional, organism-based. The method, boiled down: as §1
For assay [5], the target named is T2, Serine--tRNA ligase (Streptococcus pneumoniae serotype 4 (strain ATCC BAA-334 / TIGR4)) (UniProt Q97SG0).
T2 sequence (whole entry): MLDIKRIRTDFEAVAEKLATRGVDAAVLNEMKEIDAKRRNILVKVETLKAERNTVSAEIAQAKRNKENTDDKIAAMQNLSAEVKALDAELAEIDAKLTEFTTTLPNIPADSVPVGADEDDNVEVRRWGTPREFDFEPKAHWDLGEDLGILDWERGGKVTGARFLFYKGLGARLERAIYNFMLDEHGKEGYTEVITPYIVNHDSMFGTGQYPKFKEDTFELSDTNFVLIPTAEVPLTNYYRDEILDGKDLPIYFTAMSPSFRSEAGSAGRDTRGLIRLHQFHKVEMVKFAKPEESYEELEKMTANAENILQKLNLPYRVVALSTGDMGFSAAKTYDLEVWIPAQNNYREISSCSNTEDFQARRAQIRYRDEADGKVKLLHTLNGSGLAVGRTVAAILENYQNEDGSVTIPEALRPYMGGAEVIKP
As to the kind of experiment: Inhibition of Streptococcus pneumoniae seryl tRNA synthetase expressed in Escherichia coli BL21 (DE3) assessed as formation of [3H]seryl tRNA at 1 mM.

Assay [6] deals with T2, Serine--tRNA ligase (Streptococcus pneumoniae serotype 4 (strain ATCC BAA-334 / TIGR4)). As to the kind of experiment: Inhibition of Streptococcus pneumoniae seryl tRNA synthetase expressed in Escherichia coli BL21 (DE3) assessed as formation of [3H]seryl tRNA at 100 uM.
The next assay concerns Micrococcus flavus. As to the kind of experiment: Antimicrobial activity against Micrococcus flavus expressing femABX gene at 1 to 5 mM by NCCLS method. It counts as functional, organism-based. Put shortly:
as §1

Assay [7] deals with Staphylococcus aureus. As to the kind of experiment: Antimicrobial activity against methicillin-resistant Staphylococcus aureus expressing femABX gene at 1 to 5 mM by NCCLS method. The format is functional, organism-based. Put shortly: as §1
In assay [8] the target is T1, Alanine--tRNA ligase (Streptococcus pneumoniae serotype 4 (strain ATCC BAA-334 / TIGR4)). As to the kind of experiment: Inhibition of Streptococcus pneumoniae alanyl tRNA synthetase expressed in Escherichia coli BL21 (DE3) assessed as formation of [3H]alanyl tRNA at 100 uM.
For assay [9], the system named is Staphylococcus aureus. As to the kind of experiment: Antimicrobial activity against methicillin-susceptible Staphylococcus aureus expressing femABX gene at 1 to 5 mM by NCCLS method. The format is functional, organism-based. Put shortly: as §1

pIC50: −log10 of the molar value. Active and inactive are the calls of the source. The rule behind the calls is not given here.

Consider `CCCNP(=O)(OC)C(NC(=O)OCc1ccccc1)c1ccccc1` (stereo unspecified), for which the outcome with Streptococcus pneumoniae [1] was inactive.

`CC(N)P(=O)(O)O[C@H]1[C@@H](O)[C@H](n2cnc3c(N)ncnc32)O[C@@H]1CO` (stereo partly specified): the IC50 result in assay [2] is recorded as “Not Active”.

In the case of `COC(=O)[C@H](CCCCNP(=O)(OC)C(C)NC(=O)OCc1ccccc1)NC(=O)OC(C)(C)C` (stereo partly specified), the result in the assay on Streptococcus pneumoniae [1] was inactive.

On to `COCCOP(=O)(NCCCC[C@H](NC(=O)OC(C)(C)C)C(=O)OC)C(C)NC(=O)OCc1ccccc1` (stereo partly specified), for which, in the assay on Streptococcus pneumoniae [1], the result was inactive.

As to `CC(NC(=O)OCc1ccccc1)P(=O)(O)O[C@H]1C[C@H](n2cnc3c(N)ncnc32)O[C@@H]1CO` (stereo partly specified), in the assay with Streptococcus pneumoniae [1], the inhibition was 0%.

Take `COc1ccc(C[C@H](N)C(=O)N[C@H]2[C@@H](O)[C@H](n3cnc4c(N(C)C)ncnc43)O[C@@H]2CO)cc1`: the inhibition with Streptococcus pneumoniae [1] is 0%.

Take `CC(N)P(=O)(O)O[C@@H]1[C@H](O)[C@@H](CO)O[C@H]1n1cnc2c(N)ncnc21` (stereo partly specified): the inhibition in the assay on Streptococcus pneumoniae [1] came out at 55%. The pIC50 in [2] was 3.11.

Turning to `CCCCOP(=O)(NCCC)C(C)NC(=O)OCc1ccccc1` (stereo unspecified), the result in the assay on Streptococcus pneumoniae [1] was inactive.

Turning to `CC(NC(=O)OCc1ccccc1)P(=O)(O)O[C@H]1C[C@H](n2cnc3c(N)ncnc32)O[C@@H]1CO[Si](C)(C)C(C)(C)C` (stereo partly specified), in the assay on Streptococcus pneumoniae [1], the inhibition was determined as 0%.

In the case of `CCCNP(=O)(OC)C(C)NC(=O)OCc1ccccc1` (stereo unspecified), the outcome with Streptococcus pneumoniae [1] was inactive.

Turning to `CCCNP(=O)(OCCOC)C(C)NC(=O)OCc1ccccc1` (stereo unspecified), the outcome in the assay on Streptococcus pneumoniae [1] was inactive.

On to `CCCNP(=O)(OC)C(CC)NC(=O)OCc1ccccc1` (stereo unspecified), for which the result in the assay with Streptococcus pneumoniae [1] was inactive.

For `CC(N)P(=O)(O)O[C@H]1C[C@H](n2cnc3c(N)ncnc32)O[C@@H]1CO` (stereo partly specified), the inhibition was determined as 22% in [3], 28% in assay [5] and 95% with Streptococcus pneumoniae [1]. Further, the result in the assay with Enterococcus faecalis, in the assay with Micrococcus flavus, in the assay with Staphylococcus aureus [7] and in the assay on Staphylococcus aureus [9] was inactive. In addition, the “growth inhibition (GI)” value with Streptococcus pneumoniae [4] was “inactive”. Besides, the inhibition entry in assay [6] and in assay [8] was “inactive” each time. Moreover, the pIC50 in assay [2] is 4.00.

For the compound `Nc1ncnc2c1ncn2[C@H]1C[C@H](O)[C@@H](CO)O1`, the inhibition with Streptococcus pneumoniae [1] amounted to 13%.

Regarding `CNC(=O)OC[C@H]1O[C@@H](n2cnc3c(N)ncnc32)C[C@@H]1OP(=O)(O)C(C)N` (stereo partly specified), in the assay with Streptococcus pneumoniae [1], the inhibition is 3%.

As to `CC(N)P(=O)(O)O[C@H]1C[C@H](n2cnc3c(N)ncnc32)O[C@@H]1CO[Si](C)(C)C(C)(C)C` (stereo partly specified), the inhibition with Streptococcus pneumoniae [1] turned out to be 0%.

With `CC(NC(=O)OCc1ccccc1)P(=O)(O)O[C@H]1C[C@H](n2cnc3c(NC(=O)c4ccccc4)ncnc32)O[C@@H]1CO[Si](C)(C)C(C)(C)C` (stereo partly specified), the inhibition in the assay on Streptococcus pneumoniae [1] was 0%.

With `COC(=O)[C@H](CCCCNP(=O)(OC)C(NC(=O)OCc1ccccc1)c1ccccc1)NC(=O)OC(C)(C)C` (stereo partly specified), the outcome with Streptococcus pneumoniae [1] was inactive.

Consider `CCCCOP(=O)(NCCCC[C@H](NC(=O)OC(C)(C)C)C(=O)OC)C(C)NC(=O)OCc1ccccc1` (stereo partly specified), for which the result in the assay on Streptococcus pneumoniae [1] was inactive.

As to `Nc1ncnc2c1ncn2[C@H]1C[C@H](OP(=O)(O)O)[C@@H](CO)O1`, the inhibition in the assay on Streptococcus pneumoniae [1] turned out to be 15%.
